Each structure is given as a SMILES string. pKi: −log10 of the molar value. Calls of active or inactive are those of the source. The calls are words filed in the database; no cut-off is given here. Where only a bound is given, the exact number is not on record here.

The target in one data set is Carbonic anhydrase 4 (Homo sapiens, UniProt P22748). Briefly: Inhibition of recombinant human CA4 pre-incubated for 15 mins by phenol red dye based stopped flow CO2 hydration assay.
Data set [1] has as its system Rattus norvegicus. Briefly: Antinociceptive activity against complete freund's adjuvant-induced arthritic Sprague-Dawley rat model assessed as reduction in mechanical hyperalgesia induced hypersensitivity at 10 to 30 mg/kg, po administered as single dose starting from day 14 post CFA injection and measured upto 75 mins by Paw pressure test. It is filed as functional, organism-based. Conditions: dose 10-30 mg/kg.

Data set [2] relates to Rattus norvegicus. Briefly: Antinociceptive activity against complete freund's adjuvant-induced arthritic Sprague-Dawley rat model assessed as reduction in spontaneous pain by measuring difference in weight tolerance on contralateral and ipsilateral paw at 10 mg/kg, po administered as single dose starting from day 14 post CFA injection and measured upto 75 mins by Incapacitance test. It is filed as functional, organism-based. The procedure, abridged: (§1)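 Sprague Dawley rats 200–250 g, CFA 50 μL intra-articular into left tibiotarsal joint on day 0 (saline controls). On day 14, single oral dose in 1% CMC (hybrids 1, 10, 30 mg/kg; single agents 13.23 or 17.71 mg/kg). Incapacitance apparatus, rats on hind paws on 65° inclined plane; Δ weight = contralateral minus ipsilateral load over time; 8 rats, two experimental sets, mean (SEM).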

Another data set deals with Carbonic anhydrase 2 (Homo sapiens, UniProt P00918). Briefly: Inhibition of recombinant human CA2 pre-incubated for 15 mins by phenol red dye based stopped flow CO2 hydration assay.
Data set [3] has as its system Rattus norvegicus. Briefly: Antinociceptive activity against complete freund's adjuvant-induced arthritic Sprague-Dawley rat model assessed as increase in weight tolerated on ipsilateral paw at 10 to 30 mg/kg, po administered as single dose starting from day 14 post CFA injection and measured after 15 to 45 mins by Paw pressure test. Conditions: dose 10-30 mg/kg, time lower 15.0 min, time upper […]. Format: functional, organism-based.

For the next data set, the target named is Carbonic anhydrase 9 (Homo sapiens, UniProt Q16790). Briefly: Inhibition of recombinant human CA9 pre-incubated for 15 mins by phenol red dye based stopped flow CO2 hydration assay.
Data set [4] can be described thus: Toxicity in Sprague-Dawley rat model of complete freund's adjuvant-induced arthritis assessed as effect on neurological parameters at 30 mg/kg, po measured for 24 hrs by Irwin test. Format: organism-based. Conditions: in vivo. Put shortly: (§2)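 Single oral 30 mg/kg dose (1% CMC suspension) in CFA-arthritic Sprague Dawley rats; animals observed 24 h. Irwin screen in individual transparent cage scoring 26 autonomic, behavioral and neurological parameters; some signs recorded as present/absent, skin colour qualitatively, others semiquantitatively on observer scales (0 to +4, −4 to 0, or −4 to +4).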

For data set [5], the system named is Liver. Briefly: Induction of H2S release in rat liver microsomes at 150 uM incubated for 90 mins by methylene blue based UV-Vis spectrophotometer analysis. Conditions: Homogenate, in the assay text read “rat liver homogenate” for “rat liver microsomes”. It is filed as functional. Put shortly: (§3)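 Rat liver homogenized 1/20 w/v in ice-cold 50 mM potassium phosphate pH 7.4, diluted further 1:10; compound 150 μM final (30 mM DMSO stock) in airtight vials at 37 °C, 0–90 min. H2S trapped with zinc acetate, proteins precipitated with TCA, then N,N-dimethyl-p-phenylenediamine/FeCl3; methylene blue A667 after 30 min at 25 °C; Na2S calibration 1–250 μM; compound-free baseline; triplicate.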
(In general: Liver microsomes are vesicles of endoplasmic reticulum, rich in cytochrome P450 enzymes.)

For another data set, the target named is Carbonic anhydrase 1 (Homo sapiens, UniProt P00915). Briefly: Inhibition of recombinant human CA1 pre-incubated for 15 mins by phenol red dye based stopped flow CO2 hydration assay.
A short description of data set [6]: Toxicity in Sprague-Dawley rat model of complete freund's adjuvant-induced arthritis assessed as effect on autonomical parameters at 30 mg/kg, po measured for 24 hrs by Irwin test. It is filed as organism-based. Conditions: in vivo. Put shortly: as §2
A further data set has as its target Carbonic anhydrase 12 (Homo sapiens, UniProt O43570). Briefly: Inhibition of recombinant human CA12 pre-incubated for 15 mins by phenol red dye based stopped flow CO2 hydration assay.
Data set [7] relates to Liver. Briefly: Induction of H2S release in rat liver microsomes assessed as half life of H2S release at 150 uM incubated for 90 mins by methylene blue based UV-Vis spectrophotometer analysis. Format: functional. Conditions: Homogenate, in the assay text read “rat liver homogenate” for “rat liver microsomes”. The procedure, abridged: as §3
Data set [8] in a line: Toxicity in Sprague-Dawley rat model of complete freund's adjuvant-induced arthritis assessed as effect on behavioral parameters at 30 mg/kg, po measured for 24 hrs by Irwin test. It is filed as organism-based. The conditions noted are these: in vivo. The procedure, abridged: as §2
Data set [9] relates to Liver. Briefly: Induction of H2S release in rat liver microsomes assessed as Cmax of H2S release at 150 uM measured after 90 mins by methylene blue based UV-Vis spectrophotometer analysis. It is filed as functional. The conditions noted are these: Homogenate, in the assay text read “rat liver homogenate” for “rat liver microsomes”. Put shortly:
as §3

Data set [10] relates to Rattus norvegicus. Briefly: Antinociceptive activity against complete freund's adjuvant-induced arthritic Sprague-Dawley rat model assessed as reduction in spontaneous pain by measuring difference in weight tolerance on contralateral and ipsilateral paw administered orally as single dose starting from day 14 post CFA injection and measured after 30 to 45 mins by Incapacitance test. It is filed as functional, organism-based. Conditions: dose 1-30 mg/kg, route po, time lower 30.0 min, time upper […], DDE = dose-dependent effect. The procedure, abridged: as §1

Data set [11] has as its system Rattus norvegicus. Briefly: Antinociceptive activity against complete freund's adjuvant-induced arthritic Sprague-Dawley rat model assessed as reduction in mechanical hyperalgesia induced hypersensitivity administered orally as single dose starting from day 14 post CFA injection and measured upto 75 mins by Paw pressure test. Format: functional, organism-based. Conditions: dose 1-30 mg/kg, route po, DDE = dose-dependent effect.

The test system of data set [12] is Liver. Briefly: Induction of H2S release in rat liver microsomes assessed as Cmax of H2S release at 150 uM measured after 20 mins by methylene blue based UV-Vis spectrophotometer analysis. The conditions noted are these: Homogenate, in the assay text read “rat liver homogenate” for “rat liver microsomes”. It is filed as functional. The procedure, abridged: as §3

For data set [13], the system named is Rattus norvegicus. Briefly: Antinociceptive activity against complete freund's adjuvant-induced arthritic Sprague-Dawley rat model assessed as reduction in spontaneous pain by measuring difference in weight tolerance on contralateral and ipsilateral paw at 13.23 mg/kg, po administered as single dose starting from day 14 post CFA injection and measured after 15 to 30 mins by Incapacitance test. It is filed as functional, organism-based. Conditions: time 15-30 min. Put shortly:
as §1

Data set [14] deals with Rattus norvegicus. Briefly: Antinociceptive activity against complete freund's adjuvant-induced arthritic Sprague-Dawley rat model assessed as increase in weight tolerated on ipsilateral paw at 13.23 mg/kg, po administered as single dose starting from day 14 post CFA injection and measured after 15 to 45 mins by Paw pressure test. It is filed as functional, organism-based. Conditions: time lower 15.0 min, time upper […].

Sequence of Carbonic anhydrase 12 (O43570 whole entry): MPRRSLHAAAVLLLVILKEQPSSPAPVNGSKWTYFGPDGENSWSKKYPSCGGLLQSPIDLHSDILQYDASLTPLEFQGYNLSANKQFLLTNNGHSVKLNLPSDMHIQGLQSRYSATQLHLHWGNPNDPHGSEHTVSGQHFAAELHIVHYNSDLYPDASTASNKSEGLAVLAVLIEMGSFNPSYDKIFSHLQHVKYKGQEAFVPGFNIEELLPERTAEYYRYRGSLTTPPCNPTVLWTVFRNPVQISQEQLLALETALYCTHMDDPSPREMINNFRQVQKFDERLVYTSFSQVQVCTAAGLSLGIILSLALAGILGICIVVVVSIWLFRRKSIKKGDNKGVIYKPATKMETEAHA
Sequence of Carbonic anhydrase 1 (P00915 whole entry): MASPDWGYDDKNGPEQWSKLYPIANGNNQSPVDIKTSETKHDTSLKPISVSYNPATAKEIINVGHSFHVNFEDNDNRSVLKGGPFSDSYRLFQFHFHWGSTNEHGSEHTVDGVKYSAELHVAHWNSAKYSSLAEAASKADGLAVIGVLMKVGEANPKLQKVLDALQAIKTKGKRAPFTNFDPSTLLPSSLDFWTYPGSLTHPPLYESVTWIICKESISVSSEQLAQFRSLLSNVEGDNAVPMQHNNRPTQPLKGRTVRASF
Sequence of Carbonic anhydrase 4 (P22748 whole entry): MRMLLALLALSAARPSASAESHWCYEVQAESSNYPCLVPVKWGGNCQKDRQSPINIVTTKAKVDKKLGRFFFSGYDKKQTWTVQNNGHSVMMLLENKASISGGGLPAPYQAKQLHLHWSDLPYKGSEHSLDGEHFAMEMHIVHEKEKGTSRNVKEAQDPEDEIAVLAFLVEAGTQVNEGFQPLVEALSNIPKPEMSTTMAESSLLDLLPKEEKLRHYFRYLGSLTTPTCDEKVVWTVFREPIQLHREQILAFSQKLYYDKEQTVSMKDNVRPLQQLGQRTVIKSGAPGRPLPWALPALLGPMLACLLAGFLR

As usually defined, the pKi is −log10 of the Ki, conventionally taken in molar units. In the case of `NS(=O)(=O)c1ccc(CCN(Cc2cccc3ccccc23)C(=O)c2ccc(-c3cssc3=S)cc2)cc1`, the pKi on Carbonic anhydrase 4 was 6.61; on Carbonic anhydrase 2, 5.35; on Carbonic anhydrase 9 it was 7.81; at Carbonic anhydrase 1, below 5.00; on Carbonic anhydrase 12, 8.15. In addition, the result in the data set with Rattus norvegicus [1], in the data set with Rattus norvegicus [2], with Rattus norvegicus [3] and in the data set on Liver [5] was Active. Further, the Activity entry in data set [4], in data set [6] and in [8] was “Non-Toxic” in each case. The T1/2 in the data set on Liver [7] worked out at 4.3 min. In addition, the Cmax in the data set with Liver [9] stood at 7.9 µM.
Turning to `NS(=O)(=O)c1ccc(CCNCc2cccc3ccccc23)cc1`, the pKi at Carbonic anhydrase 9 is 7.34.
For the compound `CN(C)c1ccc(CN(CCc2ccc(S(N)(=O)=O)cc2)C(=O)c2ccc(-c3cssc3=S)cc2)cc1`, the negative logarithm of the Ki (pKi) was 5.47 on Carbonic anhydrase 4; 6.00 on Carbonic anhydrase 2; 7.64 at Carbonic anhydrase 9; 5.37 at Carbonic anhydrase 1; 8.02 on Carbonic anhydrase 12.
In the case of `NS(=O)(=O)c1ccc(CCN(Cc2csc3ccccc23)C(=O)c2ccc(-c3cssc3=S)cc2)cc1`, the negative logarithm of the Ki (pKi) was 7.32 at Carbonic anhydrase 4; 5.61 at Carbonic anhydrase 2; 8.62 on Carbonic anhydrase 9; below 5.00 at Carbonic anhydrase 1; 8.10 at Carbonic anhydrase 12. The result in the data set with Rattus norvegicus [1], with Rattus norvegicus [3] and with Liver [5] was Active. For the same compound, the Activity entry is “Dde” in the data set on Rattus norvegicus [10], “Non-Toxic” in data set [4], “Non-Toxic” in data set [6] and “Non-Toxic” in data set [8]. Besides, in the data set on Liver [7], the T1/2 turned out to be 4.3 min. Besides, the Cmax with Liver [9] is 7.9 µM.
With `NS(=O)(=O)c1ccc(CCN(Cc2ccc(F)cc2)C(=O)c2ccc(-c3cssc3=S)cc2)cc1`, the pKi at Carbonic anhydrase 4 was below 5.00; at Carbonic anhydrase 2, 6.22; on Carbonic anhydrase 9, 7.33; at Carbonic anhydrase 1 it was 5.27; on Carbonic anhydrase 12 it was 7.19.
Consider `COc1cc([N+](=O)[O-])ccc1CN(CCc1ccc(S(N)(=O)=O)cc1)C(=O)c1ccc(-c2cssc2=S)cc1`, for which the pKi on Carbonic anhydrase 4 is 5.39; on Carbonic anhydrase 2 it was 5.53; at Carbonic anhydrase 9, 8.39; on Carbonic anhydrase 1, 5.17; at Carbonic anhydrase 12, 8.11. The Activity entry in the data set with Rattus norvegicus [11] was “Dde”; in the data set on Rattus norvegicus [10], “Dde”; in data set [4], “Non-Toxic”; in [6], “Non-Toxic”; in data set [8], “Non-Toxic”. Also, the outcome in the data set with Liver [5] was Active. Moreover, the T1/2 in the data set on Liver [7] turned out to be 4.3 min. In addition, the Cmax with Liver [9] is 7.9 µM.
With `NS(=O)(=O)c1ccc(CCN(Cc2ccc(Cl)cc2)C(=O)c2ccc(-c3cssc3=S)cc2)cc1`, the pKi at Carbonic anhydrase 4 is 6.37; on Carbonic anhydrase 2, 5.53; on Carbonic anhydrase 9, 7.62; at Carbonic anhydrase 1 it was 5.26; on Carbonic anhydrase 12, 8.01.
For `COc1ccc(CN(CCc2ccc(S(N)(=O)=O)cc2)C(=O)c2ccc(-c3cssc3=S)cc2)cc1`, in that order: 5.80, 6.23, 7.30, 5.65 and 7.12.
For `N#CCCN(CCc1ccc(S(N)(=O)=O)cc1)C(=O)c1ccc(-c2cssc2=S)cc1`, in that order: 6.28, 7.22, 7.54, 6.37 and 8.04.
`NS(=O)(=O)c1ccc(CCN(Cc2ccccc2)C(=O)c2ccc(-c3cssc3=S)cc2)cc1`: the negative-log Ki (pKi) at Carbonic anhydrase 4 was 5.36; on Carbonic anhydrase 2, 6.32; on Carbonic anhydrase 9, 7.37; at Carbonic anhydrase 12 it was 8.01.
Turning to `N#Cc1ccc(CN(CCc2ccc(S(N)(=O)=O)cc2)C(=O)c2ccc(-c3cssc3=S)cc2)cc1`, the negative-log Ki (pKi) was 7.34 at Carbonic anhydrase 4; 5.32 at Carbonic anhydrase 2; 7.39 on Carbonic anhydrase 9; below 5.00 on Carbonic anhydrase 1; 8.06 on Carbonic anhydrase 12.
In the case of `NS(=O)(=O)c1ccc(CCN(Cc2ccc(Br)cc2)C(=O)c2ccc(-c3cssc3=S)cc2)cc1`, the pKi on Carbonic anhydrase 4 is 5.98; on Carbonic anhydrase 2, 5.44; on Carbonic anhydrase 9 it was 7.72; at Carbonic anhydrase 1 it was 5.11; on Carbonic anhydrase 12, 7.89.
In the case of `CSc1ccc(CN(CCc2ccc(S(N)(=O)=O)cc2)C(=O)c2ccc(-c3cssc3=S)cc2)cc1`, the negative-log Ki (pKi) on Carbonic anhydrase 4 was 6.39; on Carbonic anhydrase 2, 5.02; at Carbonic anhydrase 9, 7.34; at Carbonic anhydrase 1, 5.14; on Carbonic anhydrase 12 it was 8.08. Further, the result with Rattus norvegicus [1], in the data set with Rattus norvegicus [3] and in the data set with Liver [5] was Active. Besides, the Activity entry is “Dde” in the data set on Rattus norvegicus [10], “Non-Toxic” in data set [4], “Non-Toxic” in [6] and “Non-Toxic” in data set [8]. The T1/2 with Liver [7] was found to be 4.3 min. In the data set with Liver [9], the Cmax was determined as 7.9 µM.
As for `COc1ccc(CN(CCc2ccc(S(N)(=O)=O)cc2)C(=O)c2ccc(-c3cssc3=S)cc2)cc1OC`, the negative-log Ki (pKi) on Carbonic anhydrase 4 was 6.53; at Carbonic anhydrase 2 it was 6.66; at Carbonic anhydrase 9, 7.73; on Carbonic anhydrase 12, 8.05.
Regarding `O=C(O)c1ccc(-c2cssc2=S)cc1`, the Cmax in the data set with Liver [12] was determined as 12.1 µM. For the same compound, the result in the data set with Rattus norvegicus [13], in the data set on Rattus norvegicus [14] and in the data set on Liver [5] was Active. Besides, the T1/2 with Liver [7] came to 3.1 min.
Regarding `NS(=O)(=O)c1ccc(CCN(CCc2ccccc2)C(=O)c2ccc(-c3cssc3=S)cc2)cc1`, the pKi on Carbonic anhydrase 4 was 6.61; on Carbonic anhydrase 2, 6.18; at Carbonic anhydrase 9, 6.90; on Carbonic anhydrase 1 it was 5.36; at Carbonic anhydrase 12, 8.02.
Regarding `NS(=O)(=O)c1ccc(CCN(Cc2ccc([N+](=O)[O-])cc2)C(=O)c2ccc(-c3cssc3=S)cc2)cc1`, the pKi at Carbonic anhydrase 4 is below 5.00; on Carbonic anhydrase 2, 6.04; at Carbonic anhydrase 9 it was 7.44; on Carbonic anhydrase 1, 5.13; on Carbonic anhydrase 12 it was 7.48.

The values above are taken from ChEMBL document CHEMBL5104181, “Development of Hydrogen Sulfide-Releasing Carbonic Anhydrases IX- and XII-Selective Inhibitors with Enhanced Antihyperalgesic Action in a Rat Model of Arthritis” (J Med Chem, 2022).
